Positions of bridges follow the written chain, without caps; N, C: chain ends. Non-standard residues stand in square brackets, D forms with d. Residues, ends and D or L forms follow the SMILES beside them. 1Nal = N[C@@H](Cc1cccc2ccccc12)C(=O)O
Experiments:
[1] = biological target: Sodium channel protein type 5 subunit alpha (Homo sapiens, UniProt Q14524); assay: Inhibition of human Nav1.5 expressed in HEK293 cells assessed as inward peak current by ion-works quattro patch clamp electrophysiology method; assay type: cell-based
Procedure, shortened: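 Stable HEK293 line expressing human NaV1.5, recorded by population patch clamp on the IonWorks Quattro.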

[2] = biological target: Sodium channel protein type 9 subunit alpha (Homo sapiens, UniProt Q15858); assay: Inhibition of human Nav1.7 expressed in HEK293 cells assessed as inward peak current by ion-works quattro patch clamp electrophysiology method; assay type: cell-based
Sequence of Sodium channel protein type 9 subunit alpha (Q15858 whole entry): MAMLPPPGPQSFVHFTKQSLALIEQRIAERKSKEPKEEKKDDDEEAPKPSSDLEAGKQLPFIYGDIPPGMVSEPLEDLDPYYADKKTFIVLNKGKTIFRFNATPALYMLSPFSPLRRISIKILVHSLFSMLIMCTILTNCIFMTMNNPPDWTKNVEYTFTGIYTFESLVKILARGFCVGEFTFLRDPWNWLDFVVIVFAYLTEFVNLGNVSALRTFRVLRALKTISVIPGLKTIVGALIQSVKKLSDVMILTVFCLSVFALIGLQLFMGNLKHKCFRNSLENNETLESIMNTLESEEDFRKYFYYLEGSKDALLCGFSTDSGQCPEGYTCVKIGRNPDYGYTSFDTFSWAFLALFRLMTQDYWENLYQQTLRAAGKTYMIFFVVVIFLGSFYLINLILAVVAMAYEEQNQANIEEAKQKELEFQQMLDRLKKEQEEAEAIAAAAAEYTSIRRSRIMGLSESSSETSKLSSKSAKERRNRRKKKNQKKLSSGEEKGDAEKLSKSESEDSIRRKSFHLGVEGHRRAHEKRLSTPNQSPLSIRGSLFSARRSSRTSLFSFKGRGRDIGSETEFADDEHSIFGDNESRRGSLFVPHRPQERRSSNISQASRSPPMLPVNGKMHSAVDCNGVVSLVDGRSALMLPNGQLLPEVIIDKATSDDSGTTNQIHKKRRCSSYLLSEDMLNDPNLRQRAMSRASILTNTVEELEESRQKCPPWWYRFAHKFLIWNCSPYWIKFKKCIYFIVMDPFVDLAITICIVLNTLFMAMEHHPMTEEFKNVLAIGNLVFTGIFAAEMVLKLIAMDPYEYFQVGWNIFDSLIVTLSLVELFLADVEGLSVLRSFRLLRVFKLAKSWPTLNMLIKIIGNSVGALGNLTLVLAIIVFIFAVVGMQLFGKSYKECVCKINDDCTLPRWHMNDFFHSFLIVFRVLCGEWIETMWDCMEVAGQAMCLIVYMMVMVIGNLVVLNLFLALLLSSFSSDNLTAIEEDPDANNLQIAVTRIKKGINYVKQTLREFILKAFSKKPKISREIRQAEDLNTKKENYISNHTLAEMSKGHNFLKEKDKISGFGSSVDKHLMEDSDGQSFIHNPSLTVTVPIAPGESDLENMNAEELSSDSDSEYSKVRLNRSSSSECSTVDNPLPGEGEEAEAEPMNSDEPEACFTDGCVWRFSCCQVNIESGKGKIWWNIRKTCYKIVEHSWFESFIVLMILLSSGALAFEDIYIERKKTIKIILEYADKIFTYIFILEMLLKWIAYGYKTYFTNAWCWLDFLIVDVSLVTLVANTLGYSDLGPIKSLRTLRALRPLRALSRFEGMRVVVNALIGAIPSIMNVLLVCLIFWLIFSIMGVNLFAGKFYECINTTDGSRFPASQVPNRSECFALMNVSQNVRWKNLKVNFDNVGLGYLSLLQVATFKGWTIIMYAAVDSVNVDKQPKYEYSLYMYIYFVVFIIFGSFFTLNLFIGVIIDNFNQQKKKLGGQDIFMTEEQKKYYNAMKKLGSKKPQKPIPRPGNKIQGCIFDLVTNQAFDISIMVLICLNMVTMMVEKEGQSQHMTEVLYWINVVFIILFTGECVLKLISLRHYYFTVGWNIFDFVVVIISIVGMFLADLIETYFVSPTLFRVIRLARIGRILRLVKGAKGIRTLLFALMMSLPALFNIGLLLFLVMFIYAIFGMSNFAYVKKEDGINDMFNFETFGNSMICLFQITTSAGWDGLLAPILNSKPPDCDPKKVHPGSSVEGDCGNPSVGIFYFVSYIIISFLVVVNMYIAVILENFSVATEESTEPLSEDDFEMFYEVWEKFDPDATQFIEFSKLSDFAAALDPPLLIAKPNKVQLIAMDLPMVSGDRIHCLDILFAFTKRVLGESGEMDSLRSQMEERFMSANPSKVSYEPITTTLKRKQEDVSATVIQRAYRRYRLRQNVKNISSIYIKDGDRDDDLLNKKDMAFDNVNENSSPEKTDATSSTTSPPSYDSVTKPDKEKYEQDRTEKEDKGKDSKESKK

Sequence of Sodium channel protein type 5 subunit alpha (Q14524 whole entry): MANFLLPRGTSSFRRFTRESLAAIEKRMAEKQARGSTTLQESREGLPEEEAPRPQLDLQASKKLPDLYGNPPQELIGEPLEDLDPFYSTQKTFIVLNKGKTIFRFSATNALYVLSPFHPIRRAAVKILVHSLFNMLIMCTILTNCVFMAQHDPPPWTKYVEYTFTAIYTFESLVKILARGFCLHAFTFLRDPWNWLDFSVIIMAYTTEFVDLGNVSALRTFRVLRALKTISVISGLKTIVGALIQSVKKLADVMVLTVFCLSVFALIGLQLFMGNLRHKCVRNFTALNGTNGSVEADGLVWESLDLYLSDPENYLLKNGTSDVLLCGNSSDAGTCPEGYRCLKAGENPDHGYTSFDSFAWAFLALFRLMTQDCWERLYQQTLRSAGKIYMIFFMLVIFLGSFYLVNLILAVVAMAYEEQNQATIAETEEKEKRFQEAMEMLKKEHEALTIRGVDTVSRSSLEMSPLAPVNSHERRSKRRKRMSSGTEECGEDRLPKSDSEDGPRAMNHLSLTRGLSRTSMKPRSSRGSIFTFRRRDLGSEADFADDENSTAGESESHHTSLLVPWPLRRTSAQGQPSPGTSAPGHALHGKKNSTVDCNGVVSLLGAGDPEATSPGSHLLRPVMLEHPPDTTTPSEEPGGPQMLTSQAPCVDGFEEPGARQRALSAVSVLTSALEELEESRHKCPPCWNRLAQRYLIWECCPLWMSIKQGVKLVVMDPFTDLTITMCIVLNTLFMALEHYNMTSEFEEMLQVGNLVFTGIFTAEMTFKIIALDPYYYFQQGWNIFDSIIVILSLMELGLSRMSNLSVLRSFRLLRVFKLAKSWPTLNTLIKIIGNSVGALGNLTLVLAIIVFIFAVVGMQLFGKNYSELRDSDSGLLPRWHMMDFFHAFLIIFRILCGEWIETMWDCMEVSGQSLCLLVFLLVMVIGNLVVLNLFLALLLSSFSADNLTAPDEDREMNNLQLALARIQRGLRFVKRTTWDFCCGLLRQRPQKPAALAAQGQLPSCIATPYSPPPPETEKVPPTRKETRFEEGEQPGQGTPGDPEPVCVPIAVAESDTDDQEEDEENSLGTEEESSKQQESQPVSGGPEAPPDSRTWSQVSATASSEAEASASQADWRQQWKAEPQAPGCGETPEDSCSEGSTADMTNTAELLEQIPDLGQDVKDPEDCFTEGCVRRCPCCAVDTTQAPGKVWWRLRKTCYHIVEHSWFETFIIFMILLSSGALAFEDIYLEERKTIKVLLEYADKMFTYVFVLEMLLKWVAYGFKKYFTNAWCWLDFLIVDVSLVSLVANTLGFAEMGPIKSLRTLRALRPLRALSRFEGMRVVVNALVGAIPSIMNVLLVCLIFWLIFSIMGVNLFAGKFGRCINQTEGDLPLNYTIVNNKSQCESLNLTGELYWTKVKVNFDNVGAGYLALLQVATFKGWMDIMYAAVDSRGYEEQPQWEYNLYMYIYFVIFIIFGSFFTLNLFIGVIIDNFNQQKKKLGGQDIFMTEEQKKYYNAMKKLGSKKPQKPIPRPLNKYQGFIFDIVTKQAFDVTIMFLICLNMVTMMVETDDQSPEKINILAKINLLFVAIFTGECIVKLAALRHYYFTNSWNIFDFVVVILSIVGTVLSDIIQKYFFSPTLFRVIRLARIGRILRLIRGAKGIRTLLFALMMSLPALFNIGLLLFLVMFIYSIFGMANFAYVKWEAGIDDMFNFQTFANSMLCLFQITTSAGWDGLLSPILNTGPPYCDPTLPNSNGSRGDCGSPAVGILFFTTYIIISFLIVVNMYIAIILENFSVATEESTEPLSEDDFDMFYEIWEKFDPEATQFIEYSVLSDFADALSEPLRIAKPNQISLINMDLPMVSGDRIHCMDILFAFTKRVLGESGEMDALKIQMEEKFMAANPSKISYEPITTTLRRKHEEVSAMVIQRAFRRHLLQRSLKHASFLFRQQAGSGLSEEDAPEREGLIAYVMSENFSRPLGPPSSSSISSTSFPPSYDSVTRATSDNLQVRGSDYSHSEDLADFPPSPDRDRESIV

| SMILES | IC50 [1] | IC50 [2] |
| --- | --- | --- |
| CC[C@H](C)[C@@H]1NC(=O)[C@@H]2CSSC[C@@H]3NC(=O)[C@H](C(C)C)NC(=O)[C@H](CC(C)C)NC(=O)[C@H](CC(N)=O)NC(=O)[C@@H]4CCCN4C(=O)[C@H](CCCNC(=N)N)NC(=O)[C@H](CSSC[C@H](NC(=O)[C@@H](N)CC(=O)O)C(=O)N[C@@H](CC(C)C)C(=O)NCC(=O)N[C@@H](Cc4ccccc4)C(=O)N[C@@H](CCSC)C(=O)N[C@@H](CCCNC(=N)N)C(=O)N[C@@H](CCCCN)C(=O)N2)NC(=O)[C@H](CSSC[C@@H](C(=O)N[C@@H](CCCCN)C(=O)N[C@@H](Cc2ccc(O)cc2)C(=O)N[C@@H](Cc2cccc4ccccc24)C(=O)N[C@@H](Cc2ccccc2)C(N)=O)NC(=O)[C@H](Cc2c[nH]c4ccccc24)NC(=O)[C@H](CCCCN)NC(=O)[C@H](Cc2cnc[nH]2)NC(=O)[C@H]([C@@H](C)O)NC(=O)[C@H](CCCNC(=N)N)NC(=O)[C@H](CO)NC3=O)NC(=O)[C@H](CCCCN)NC(=O)[C@H](CC(=O)O)NC(=O)[C@H](CC(N)=O)NC(=O)[C@H](CC(=O)O)NC(=O)[C@@H]2CCCN2C1=O (H-DCLGFMRKCIPDNDKCCRPNLVCSRTHKWCKY[1Nal]F-NH2; disulfide 2-17, 9-23, 16-30) | > 5000 nM | 70 nM |
| CC[C@H](C)[C@@H]1NC(=O)[C@@H]2CSSC[C@@H]3NC(=O)[C@H](C(C)C)NC(=O)[C@H](CC(C)C)NC(=O)[C@H](CC(N)=O)NC(=O)[C@@H]4CCCN4C(=O)[C@H](CCCNC(=N)N)NC(=O)[C@H](CSSC[C@H](NC(=O)[C@H](CC(=O)O)NC(=O)[C@@H](N)CCC(=O)O)C(=O)N[C@@H](CC(C)C)C(=O)NCC(=O)N[C@@H](Cc4ccccc4)C(=O)N[C@@H](CCSC)C(=O)N[C@@H](CCCNC(=N)N)C(=O)N[C@@H](CCCCN)C(=O)N2)NC(=O)[C@H](CSSC[C@@H](C(=O)N[C@@H](CCCCN)C(=O)N[C@@H](Cc2ccc(O)cc2)C(=O)N[C@H](C(=O)N[C@@H](Cc2ccccc2)C(N)=O)C(C)C)NC(=O)[C@H](Cc2c[nH]c4ccccc24)NC(=O)[C@H](CCCCN)NC(=O)[C@H](Cc2cnc[nH]2)NC(=O)[C@H]([C@@H](C)O)NC(=O)[C@H](CCCNC(=N)N)NC(=O)[C@H](CO)NC3=O)NC(=O)[C@H](CCCCN)NC(=O)[C@H](CC(=O)O)NC(=O)[C@H](CC(N)=O)NC(=O)[C@H](CC(=O)O)NC(=O)[C@@H]2CCCN2C1=O | > 5000 nM | 270 nM |
| CC[C@H](C)[C@@H]1NC(=O)[C@@H]2CSSC[C@@H]3NC(=O)[C@H](C(C)C)NC(=O)[C@H](CC(C)C)NC(=O)[C@H](CC(N)=O)NC(=O)[C@@H]4CCCN4C(=O)[C@H](CCCNC(=N)N)NC(=O)[C@H](CSSC[C@H](NC(=O)[C@@H](N)CC(=O)O)C(=O)N[C@@H](CC(C)C)C(=O)NCC(=O)N[C@@H](Cc4ccccc4)C(=O)N[C@@H](CCSC)C(=O)N[C@@H](CCCNC(=N)N)C(=O)N[C@@H](CCCCN)C(=O)N2)NC(=O)[C@H](CSSC[C@@H](C(=O)N[C@@H](CCCCN)C(=O)N[C@@H](Cc2ccc(O)cc2)C(=O)N[C@H](C(=O)N[C@@H](CCCNC(=N)N)C(N)=O)C(C)C)NC(=O)[C@H](Cc2c[nH]c4ccccc24)NC(=O)[C@H](CCCCN)NC(=O)[C@H](Cc2cnc[nH]2)NC(=O)[C@H]([C@@H](C)O)NC(=O)[C@H](CCCNC(=N)N)NC(=O)[C@H](CO)NC3=O)NC(=O)[C@H](CCCCN)NC(=O)[C@H](CC(=O)O)NC(=O)[C@H](CC(N)=O)NC(=O)[C@H](CC(=O)O)NC(=O)[C@@H]2CCCN2C1=O (H-DCLGFMRKCIPDNDKCCRPNLVCSRTHKWCKYVR-NH2; disulfide 2-17, 9-23, 16-30) | > 5000 nM | 2350 nM |
| CC[C@H](C)[C@@H]1NC(=O)[C@@H]2CSSC[C@@H]3NC(=O)[C@H](C(C)C)NC(=O)[C@H](CC(C)C)NC(=O)[C@H](CC(N)=O)NC(=O)[C@@H]4CCCN4C(=O)[C@H](CCCNC(=N)N)NC(=O)[C@H](CSSC[C@H](NC(=O)[C@@H](N)CC(=O)O)C(=O)N[C@@H](CC(C)C)C(=O)NCC(=O)N[C@@H](Cc4ccccc4)C(=O)N[C@@H](CCSC)C(=O)N[C@@H](CCCNC(=N)N)C(=O)N[C@@H](CCCCN)C(=O)N2)NC(=O)[C@H](CSSC[C@@H](C(=O)N[C@@H](CCCCN)C(=O)N[C@@H](CCC(=O)O)C(=O)N[C@H](C(=O)N[C@@H](Cc2ccccc2)C(N)=O)C(C)C)NC(=O)[C@H](Cc2c[nH]c4ccccc24)NC(=O)[C@H](CCCCN)NC(=O)[C@H](Cc2cnc[nH]2)NC(=O)[C@H]([C@@H](C)O)NC(=O)[C@H](CCCNC(=N)N)NC(=O)[C@H](CO)NC3=O)NC(=O)[C@H](CCCCN)NC(=O)[C@H](CC(=O)O)NC(=O)[C@H](CC(N)=O)NC(=O)[C@H](CC(=O)O)NC(=O)[C@@H]2CCCN2C1=O (H-DCLGFMRKCIPDNDKCCRPNLVCSRTHKWCKEVF-NH2; disulfide 2-17, 9-23, 16-30) | > 5000 nM | > 5000 nM |
| CC[C@H](C)[C@@H]1NC(=O)[C@@H]2CSSC[C@@H]3NC(=O)[C@H](C(C)C)NC(=O)[C@H](CC(C)C)NC(=O)[C@H](CC(N)=O)NC(=O)[C@@H]4CCCN4C(=O)[C@H](CCCNC(=N)N)NC(=O)[C@H](CSSC[C@H](NC(=O)[C@@H](N)CC(=O)O)C(=O)N[C@@H](CC(C)C)C(=O)NCC(=O)N[C@@H](Cc4ccccc4)C(=O)N[C@@H](CCSC)C(=O)N[C@@H](CCCCN)C(=O)N[C@@H](CCCCN)C(=O)N2)NC(=O)[C@H](CSSC[C@@H](C(=O)N[C@@H](CCCCN)C(=O)N[C@@H](Cc2ccc(O)cc2)C(=O)N[C@H](C(=O)N[C@@H](Cc2ccccc2)C(N)=O)C(C)C)NC(=O)[C@H](Cc2c[nH]c4ccccc24)NC(=O)[C@H](CCCCN)NC(=O)[C@H](Cc2c[nH]cn2)NC(=O)[C@H]([C@@H](C)O)NC(=O)[C@H](CCCNC(=N)N)NC(=O)[C@H](CO)NC3=O)NC(=O)[C@H](CCCCN)NC(=O)[C@H](CC(=O)O)NC(=O)[C@H](CC(N)=O)NC(=O)[C@H](CC(=O)O)NC(=O)[C@@H]2CCCN2C1=O (H-DCLGFMKKCIPDNDKCCRPNLVCSRTHKWCKYVF-NH2; disulfide 2-17, 9-23, 16-30) | > 5000 nM | 540 nM |
| CC[C@H](C)[C@@H]1NC(=O)[C@@H]2CSSC[C@@H]3NC(=O)[C@H](C(C)C)NC(=O)[C@H](Cc4c[nH]c5ccccc45)NC(=O)[C@H](CC(N)=O)NC(=O)[C@@H]4CCCN4C(=O)[C@H](CCCNC(=N)N)NC(=O)[C@H](CSSC[C@H](NC(=O)[C@@H](N)CC(=O)O)C(=O)N[C@@H](CC(C)C)C(=O)NCC(=O)N[C@@H](Cc4ccccc4)C(=O)N[C@@H](CCSC)C(=O)N[C@@H](CCCNC(=N)N)C(=O)N[C@@H](CCCCN)C(=O)N2)NC(=O)[C@H](CSSC[C@@H](C(=O)N[C@@H](CCCCN)C(=O)N[C@@H](Cc2ccc(O)cc2)C(=O)N[C@H](C(=O)N[C@@H](Cc2ccccc2)C(N)=O)C(C)C)NC(=O)[C@H](Cc2c[nH]c4ccccc24)NC(=O)[C@H](CCCCN)NC(=O)[C@H](Cc2cnc[nH]2)NC(=O)[C@H]([C@@H](C)O)NC(=O)[C@H](CCCNC(=N)N)NC(=O)[C@H](CO)NC3=O)NC(=O)[C@H](CCCCN)NC(=O)[C@H](CC(=O)O)NC(=O)[C@H](CC(N)=O)NC(=O)[C@H](CC(=O)O)NC(=O)[C@@H]2CCCN2C1=O (H-DCLGFMRKCIPDNDKCCRPNWVCSRTHKWCKYVF-NH2; disulfide 2-17, 9-23, 16-30) | > 5000 nM | 110 nM |

From ChEMBL document CHEMBL3797186, “Single Residue Substitutions That Confer Voltage-Gated Sodium Ion Channel Subtype Selectivity in the NaV1.7 Inhibitory Peptide GpTx-1” (J Med Chem, 2016)
